The values below come from PMC4207547 (Journal of Medicinal Chemistry, 2014).

In one test the test system is CXCR1 and CXCR2. The test can be described thus: CXCL8-stimulated Ca2+ flux in hPMNs. Type of test: cell-based, human. The conditions noted are these: 1 μM compound. An outline of the steps:
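Human PMNs isolated from blood by dextran sedimentation, Histopaque 1077 gradient and hypotonic red-cell lysis (>95% pure, >98% viable). Cells loaded with FLIPR Calcium 3 dye in Ca2+/Mg2+-free HBSS with 10 mM HEPES plus test compound or DMSO (1% final), 37 °C, 30 min. They were then pelleted and resuspended in HBSS with Ca2+/Mg2+, and compound was re-added at the same concentration. Fluorescence was read at 10^5 cells/well: 15 s basal, then agonist injected.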
A general note: Calcium flux is commonly read through the fluorescence of an indicator in the cells.

For the next test, the system named is C5a-induced Ca2+ flux. The test is described as follows: C5a-induced Ca2+ flux in hPMNs. The conditions noted are these: for effect on C5a-induced Ca2+ flux, in words: hPMNs, concentrations up to 5 μM. Type of test: cell-based, human. An outline of the steps:
(§1)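 Human PMNs were isolated from healthy donor blood by dextran sedimentation, Histopaque 1077 gradient and hypotonic red cell lysis (>95% pure, >98% viable). Cells were dye-loaded (FLIPR Calcium 3) in Ca/Mg-free HBSS with 10 mM HEPES plus test compound or 1% DMSO for 30 min at 37 °C. They were then resuspended in HBSS+ with compound re-added, at 10^5 cells/well. Agonist final: C5a 50 nM, fMLF 10 nM. Fluorescence (ex 485/em 525 nm) was read every 5 s for 240–500 s at room temperature, max–min as % of DMSO control.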

In another test the test system is PAF-induced Ca2+ flux. The test can be described thus: PAF-induced Ca2+ flux in hPMNs. Type of test: cell-based, human. The conditions noted are these: for effect on PAF-induced Ca2+ flux, in words: hPMNs, concentrations up to 5 μM.
The subject of the next test is fMLF-induced Ca2+ flux. The test is described as follows: fMLF-induced Ca2+ flux in hPMNs. Conditions: for effect on fMLF-induced Ca2+ flux, in words: hPMNs, concentrations up to 5 μM. Type of test: cell-based, human. An outline of the steps:
as §1

The target of test [1] is T1, CXCR2 (Homo sapiens, UniProt P25025).
T1 sequence (P25025 1-360): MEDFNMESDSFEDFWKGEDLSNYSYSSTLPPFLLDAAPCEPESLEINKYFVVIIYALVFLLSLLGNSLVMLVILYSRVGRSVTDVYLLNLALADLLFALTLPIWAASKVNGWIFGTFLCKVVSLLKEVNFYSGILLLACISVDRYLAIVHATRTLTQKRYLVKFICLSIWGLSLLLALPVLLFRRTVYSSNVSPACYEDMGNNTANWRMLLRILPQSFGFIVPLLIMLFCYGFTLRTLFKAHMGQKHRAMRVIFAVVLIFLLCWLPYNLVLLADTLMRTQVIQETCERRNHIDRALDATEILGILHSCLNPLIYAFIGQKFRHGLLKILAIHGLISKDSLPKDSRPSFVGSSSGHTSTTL
The test is described as follows: Competition [125I]-CXCL8 binding assay, HEK293-hCXCR2 membranes. Conditions: up to 10 μM compound, 25 pM radioligand.

Test [2] addresses T1, CXCR2. The test can be described thus: CXCR2 cell surface expression by flow cytometry in HEK293 cells. The conditions noted are these: 10 μM, 60 min exposure. Type of test: cell-based. An outline of the steps: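 Stable HEK293-CXCR2 cells were pretreated with 1% DMSO vehicle or test compound for 60 min; untransfected HEK293 served as negative isotype control. Cells were stained with PE-conjugated anti-human CXCR2 mouse monoclonal (1:100) at 4 °C for 60 min, washed, and fixed in 2% formaldehyde/PBS. PE signal was quantified by flow cytometry; data representative of three independent experiments.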

The test system of test [3] is CXCR2-mediated phosphorylation of ERK1/2. The test is described as follows: CXCL8-induced ERK1/2 phosphorylation in HEK293 cells expressing CXCR2. Type of test: cell-based, human. The conditions noted are these: 10 μM compound, CXCL8 100 ng/mL, 0–30 min. An outline of the steps: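 G418-selected HEK293 pool stably expressing human CXCR2, 5 × 10^6 cells per 60 mm plate. […] Lysis was at 0, 5, 15 and 30 min in SDS/deoxycholate/Triton buffer with PMSF, aprotinin and leupeptin. Phospho-ERK1/2 and total ERK1/2 were detected by Western blot.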

The subject of a further test is male CD1 Swiss mice. The test is described as follows: Murine air-pouch model of inflammation. The conditions noted are these: 0.2 mg/kg iv, 3 h before 2% carrageenan; vs positive control cohort, p < 0.01. Type of test: in vivo, mouse. A digest of the protocol: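 Dorsal air pouch in 10–15-week-old male CD1 Swiss mice: 2 mL air sc, reinflated with 1.5 mL next day. Test compound (0.02 or 0.20 mg/kg) in PEG400:DMF:saline 20:20:80, or vehicle, was given iv by tail vein, n = 5 per cohort. After 3 h, 1 mL PBS or 2% carrageenan in PBS was injected into the pouch. Pouch fluid plus a 2 mL PBS wash was collected 4 h later; cells were counted by trypan blue on a hemocytometer. Student's t-test vs carrageenan/vehicle cohort.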

“Also recorded” adds a separate entry of the source.

As a reminder, the IC50 is the concentration that inhibits the measured activity by half.

Turning to `O=C(Nc1ccc(F)cc1)c1ccc(SCc2ccccc2B(O)O)nc1` [Compound 7, 2-((5-(4-Fluorophenylcarbamoyl)pyridin-2-ylthio)methyl)phenylboronic acid], the “effect on CXCL8-stimulated Ca2+ flux, in words” value with CXCR1 and CXCR2 was “completely eliminate”. Also, the IC50 in the test on C5a-induced Ca2+ flux (Homo sapiens, read-out: IC50, C5a-induced Ca2+ flux) was more than 5 µM; with PAF-induced Ca2+ flux (Homo sapiens, read-out: IC50, PAF-induced Ca2+ flux), more than 5 µM; with fMLF-induced Ca2+ flux (Homo sapiens, read-out: IC50, fMLF-induced Ca2+ flux), more than 5 µM. For the same compound, the “effect on C5a-induced Ca2+ flux, in words” value is “failed to inhibit; also recorded: no inhibition” in the test with C5a-induced Ca2+ flux and “no effect” with C5a-induced Ca2+ flux (listed as SX-517). In addition, the “effect on PAF-induced Ca2+ flux, in words” value in the test with PAF-induced Ca2+ flux was “failed to inhibit; also recorded: no inhibition”; in the test on PAF-induced Ca2+ flux (listed as SX-517) it was “no effect”. Moreover, the “effect on fMLF-induced Ca2+ flux, in words” value in the test on fMLF-induced Ca2+ flux was “failed to inhibit; also recorded: no inhibition”; in the test on fMLF-induced Ca2+ flux (listed as SX-517), “no effect”. The “competition of [125I]-CXCL8 binding to CXCR2 membranes, in words” value at CXCR2 [1] is given as “failed to compete”; on CXCR2 [1] (listed as SX-517) it was “unable to compete”. Besides, at CXCR2 [2], the “effect on cell surface expression of CXCR2, in words” value is “did not significantly alter”. Further, the figures for the “effect on CXCL8-induced ERK1/2 phosphorylation, in words” value in test [3] and in test [3] (listed as SX-517) were “completely blocked; also recorded: directly antagonized” and “antagonized”, respectively. Moreover, in the test with male CD1 Swiss mice, the “total cell count in inflammatory pouch infiltrate, in words” value is given as “significant reduction; also recorded: significantly reduced”.
